Source: PMC4094269 (Journal of Medicinal Chemistry, 2014)
“Also recorded” adds a separate entry of the source. Values belong to the molecule of their own block, whether it stands above or below them.

Assays:
PARP-1 = PARP-1 (Homo sapiens, UniProt P09874); test: PARP-1 inhibition assay; format: biochemical
[1] = test system: PARP-1-deficient DT40 cells; test: DT40 cell viability; format: cell-based, Chicken; details: 72 h, veliparib up to 10 μM
Water solubility = format: physicochemical
wild-type DT40 cells = test: DT40 cell viability; format: cell-based, Chicken; details: 72 h, veliparib up to 10 μM
In short: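 Chicken DT40 B-cell lines from an academic lab. 200 cells per well, continuously exposed to a range of drug concentrations for 72 h, in triplicate. Viability read by ATP content: one-step luciferase reagent added, luminescence read after 5 min. Viability is the treated ATP level over untreated ATP level × 100, with untreated set to 100%. SD from n = 3.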

[2] = test system: BRCA2-deficient DT40 cells; test: DT40 cell viability; format: cell-based, Chicken; details: 72 h

Sequence of PARP-1 (P09874 whole entry): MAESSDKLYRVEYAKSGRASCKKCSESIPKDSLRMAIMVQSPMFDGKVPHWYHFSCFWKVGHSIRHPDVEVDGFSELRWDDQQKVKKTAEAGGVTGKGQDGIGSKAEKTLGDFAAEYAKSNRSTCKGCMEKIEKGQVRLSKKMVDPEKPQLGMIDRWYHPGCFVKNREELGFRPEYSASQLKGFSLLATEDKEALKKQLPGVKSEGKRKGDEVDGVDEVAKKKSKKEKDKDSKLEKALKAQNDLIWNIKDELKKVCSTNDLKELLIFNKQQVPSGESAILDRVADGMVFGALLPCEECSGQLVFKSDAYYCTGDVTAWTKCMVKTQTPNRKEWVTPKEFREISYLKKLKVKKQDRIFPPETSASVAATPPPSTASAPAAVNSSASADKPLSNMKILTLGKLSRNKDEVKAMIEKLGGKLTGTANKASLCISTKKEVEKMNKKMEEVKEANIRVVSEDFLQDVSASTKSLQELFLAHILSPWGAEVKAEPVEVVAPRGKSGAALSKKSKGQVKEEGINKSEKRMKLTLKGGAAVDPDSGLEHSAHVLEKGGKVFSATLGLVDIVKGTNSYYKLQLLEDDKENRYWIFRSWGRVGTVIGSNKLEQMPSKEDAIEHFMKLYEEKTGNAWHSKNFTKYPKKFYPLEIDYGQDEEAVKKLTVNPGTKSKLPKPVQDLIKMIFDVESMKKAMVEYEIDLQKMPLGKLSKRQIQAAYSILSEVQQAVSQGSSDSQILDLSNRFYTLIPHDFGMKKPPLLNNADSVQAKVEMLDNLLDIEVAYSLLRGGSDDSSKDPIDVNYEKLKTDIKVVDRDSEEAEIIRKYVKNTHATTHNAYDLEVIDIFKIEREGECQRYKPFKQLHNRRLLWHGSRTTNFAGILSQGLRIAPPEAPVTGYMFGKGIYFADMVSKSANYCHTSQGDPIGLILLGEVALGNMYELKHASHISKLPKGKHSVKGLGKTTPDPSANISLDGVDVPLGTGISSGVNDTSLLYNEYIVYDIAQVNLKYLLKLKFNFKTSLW

Structure (SMILES): Cc1cc2c(c(C(N)=O)c1)OC(C)C2 (stereo not shown) [Compound 13b, 2,5-Dimethyl-2,3-dihydrobenzofuran-7-carboxamide]
PARP-1 inhibition, result in words (PARP-1): inactive

Structure (SMILES): CC1Cc2cc([N+](=O)[O-])cc(C(N)=O)c2O1 (stereo not shown) [Compound 14, 2-Methyl-5-nitro-2,3-dihydrobenzofuran-7-carboxamide]
PARP-1 inhibition, result in words (PARP-1): inactive

Structure (SMILES): NC(=O)c1cc(F)cc2c1OCC2 [Compound 20, 5-Fluoro-2,3-dihydrobenzofuran-7-carboxamide]
fold more potent (PARP-1; 20 vs initial lead 3): ~5 fold

Structure (SMILES): CC1Cc2cc(N)cc(C(N)=O)c2O1 (stereo not shown) [Compound 15, 5-Amino-2-methyl-2,3-dihydrobenzofuran-7-carboxamide]
PARP-1 inhibition, result in words (PARP-1): inactive

Structure (SMILES): NC(=O)c1cccc2c1O/C(=C\c1cc(O)cc(O)c1)C2=O [Compound 60, (Z)-2-(3′,5′-Dihydroxybenzylidene)-3-oxo-2,3-dihydrobenzofuran-7-carboxamide]
PARP-1 inhibition, result in words (PARP-1): poor inhibition; also recorded: complete loss of potency

Structure (SMILES): NC(=O)c1cccc2c1O/C(=C\c1ccccc1O)C2=O [Compound 55, (Z)-2-(2′-Hydroxybenzylidene)-3-oxo-2,3-dihydrobenzofuran-7-carboxamide]
PARP-1 inhibition, result in words (PARP-1): Poor inhibition

Structure (SMILES): COc1ccc(/C=C2\Oc3c(C(N)=O)cccc3C2=O)cc1 [Compound 54, (Z)-2-(4′-Methoxybenzylidene)-3-oxo-2,3-dihydrobenzofuran-7-carboxamide]
fold reduced inhibitory activity (PARP-1; 54 vs 57): 4 fold

Structure (SMILES): NC(=O)c1cccc2c1O/C(=C\c1cc(O)ccc1O)C2=O [Compound 61, (Z)-2-(2′,5′-Dihydroxybenzylidene)-3-oxo-2,3-dihydrobenzofuran-7-carboxamide]
PARP-1 inhibition, result in words (PARP-1): poor inhibition; also recorded: complete loss of potency

Second part, led by results:

times more potent (PARP-1; 67 vs ethyl analogue 65): ~3 times
Structure (SMILES): NC(=O)c1cccc2c1O/C(=C\c1ccc(OCCCN3CCOCC3)cc1)C2=O [Compound 67, (Z)-2-[4′-(3-Morpholin-4-ylpropoxy)benzylidene]-3-oxo-2,3-dihydrobenzofuran-7-carboxamide]

fold improvement in potency (PARP-1; 58 vs core 36): 30 fold
Structure (SMILES): NC(=O)c1cccc2c1O/C(=C\c1ccc(O)c(O)c1)C2=O [Compound 58, (Z)-2-(3′,4′-Dihydroxybenzylidene)-3-oxo-2,3-dihydrobenzofuran-7-carboxamide]

water solubility, result in words (Water solubility): water-soluble
Structure (SMILES): CN1CCN(CCOc2ccc(/C=C3\Oc4c(C(N)=O)cccc4C3=O)cc2)CC1 [Compound 66, (Z)-2-{4′-[2-(4-Methylpiperazin-1-yl)ethoxy]benzylidene}-3-oxo-2,3-dihydrobenzofuran-7-carboxamide]
cytotoxicity, result in words [1]: minimally cytotoxic
cytotoxicity, result in words (wild-type DT40 cells): minimally cytotoxic
cytotoxicity, result in words [2]: selective cytotoxicity; also recorded: selectively killed; also recorded: selectively active

fold improvement in potency (PARP-1; 68 vs 65): 9 fold
Structure (SMILES): NC(=O)c1cccc2c1O/C(=C\c1ccc(OCC(=O)N3CCOCC3)cc1)C2=O [Compound 68, (Z)-2-[4′-(2-Morpholin-4-yl-2-oxoethoxy)benzylidene]-3-oxo-2,3-dihydrobenzofuran-7-carboxamide]

fold more potent (PARP-1; rac-13c vs 13a): 4 fold
Structure (SMILES): CC1Cc2cc(F)cc(C(N)=O)c2O1 (racemic) [rac-13c, 5-Fluoro-2-methyl-2,3-dihydrobenzofuran-7-carboxamide]

fold increase in inhibition (PARP-1; rac-28 vs rac-13a): 2 fold
Structure (SMILES): CC1Cc2c(N)ccc(C(N)=O)c2O1 (racemic) [rac-28, 4-Amino-2-methyl-2,3-dihydrobenzofuran-7-carboxamide]

water solubility, result in words (Water solubility): water-soluble
Structure (SMILES): CN1CCN(CCS(=O)(=O)Nc2ccc(/C=C3\Oc4c(C(N)=O)cccc4C3=O)cc2)CC1 [Compound 72, (Z)-2-{4-[2-(4-Methylpiperazin-1-yl)ethanesulfonylamino]benzylidene}-3-oxo-2,3-dihydrobenzofuran-7-carboxamide]

fold less potent (PARP-1; 65 vs 64): 4 fold
Structure (SMILES): NC(=O)c1cccc2c1O/C(=C\c1ccc(OCCN3CCOCC3)cc1)C2=O [Compound 65, (Z)-2-[4′-(2-Morpholin-4-ylethoxy)benzylidene]-3-oxo-2,3-dihydrobenzofuran-7-carboxamide]
